Experimental data of several laboratories.
Each line is one published result; the experiments were not run side by side.
Effect on: cell growth or viability

With `O=C(Nc1cccc(Br)c1)c1cccc(S(=O)(=O)N2CCCCCC2)c1` the viability was 101% (HBL1; ATP luminescence; 1 µM; 5 days).
For `C[C@H](N)C(=O)Nc1ccccc1/N=c1\cc(-c2ccc3c(c2)OCCO3)oc2cc(F)ccc12`, the inhibition was 12.8% (MDA-MB-468; CCK-8; 1 µM).
`O=C(NCCCN1CCOCC1)c1ccc(-c2nc3ccc4[nH]ncc4c3c3c2CCCC3)cc1` has a GI50 of 413 nM (MV4-11; resazurin; 72 h).
The inhibition of `COc1ccc2/c(=N/c3ccccc3NC(=O)[C@H](C)N)cc(-c3ccc4c(c3)OCCO4)oc2c1` is reported as 13.4% (MDA-MB-468; CCK-8; 1 µM).
The inhibition of `OCc1coc(-c2nn(Cc3ccccc3)c3ccccc23)n1` is reported as 32% (RBE; ATP luminescence; 46 µM; 72 h).
With `CN(C)CCN(C)C(=O)c1ccc(-c2nc3ccc4[nH]ncc4c3c3c2CCCCC3)cc1` the GI50 was 383 nM (MV4-11; resazurin; 72 h).
The inhibition of `CCN(Cc1ccc(F)cc1F)c1ccc(CO)c(Cl)c1` is reported as 82% (RBE; ATP luminescence; 46 µM; 72 h).
For `O=C(NC1CCCCC1)c1ccc(-c2nc3ccc4[nH]ncc4c3c3c2CCCC3)cc1`, the GI50 was 4300 nM (MV4-11; resazurin; 72 h).
The inhibition of `CS(=O)(=O)NCCC(=O)Nc1ccccc1/N=c1\cc(-c2ccc3nc(N)oc3c2)oc2ccccc12` is reported as 3.19% (MDA-MB-468; CCK-8; 1 µM).
`O=C(NO)c1ccc(CC(=O)N(CCO)c2ccccc2)cc1` gave a viability of 117% (HBL1; ATP luminescence; 0.5 µM; 5 days).
For `OCc1ccc(-c2nn(Cc3ccccc3)c3ccccc23)o1`, the inhibition was 75% (RBE; ATP luminescence; 46 µM; 72 h).
With `CN(C)CCN(C)C(=O)c1ccc(-c2nc3ccc4[nH]ncc4c3c3c2CC(F)(F)CC3)cc1` the GI50 was 748 nM (MV4-11; resazurin; 72 h).
For `NCc1ccc(-c2nn(Cc3ccccn3)c3cccnc23)o1`, the inhibition was 74% (RBE; ATP luminescence; 46 µM; 72 h).
The viability of `COC(=O)CNC(=O)C(=O)OC` is reported as 113% (HBL1; ATP luminescence; 0.5 µM; 5 days).
For `OCc1ccc(-c2nn(Cc3ccccc3)c3ccccc23)s1`, the inhibition was 30% (RBE; ATP luminescence; 46 µM; 72 h).
For `O=C(NCCc1ccccn1)c1ccc(-c2nc3ccc4[nH]ncc4c3c3c2CCCC3)cc1`, the GI50 was 1000 nM (MV4-11; resazurin; 72 h).
`NCCC(=O)Nc1ccccc1/N=c1\cc(-c2ccc3c(c2)OCCO3)oc2cc(F)ccc12` gave an inhibition of 31.2% (MDA-MB-468; CCK-8; 1 µM).
With `O=C(NCCCN1CCCCC1)c1ccc(-c2nc3ccc4[nH]ncc4c3c3c2CCCC3)cc1` the GI50 was 2400 nM (MV4-11; resazurin; 72 h).
`NCCC(=O)Nc1cccc(/N=c2\cc(-c3ccc4c(c3)OCO4)oc3ccccc23)c1` gave an inhibition of 3.6% (MDA-MB-468; CCK-8; 1 µM).
With `OCC1CCC(c2nn(Cc3ccccc3)c3ccccc23)O1` (stereo not shown) the inhibition was 13% (RBE; ATP luminescence; 46 µM; 72 h).
With `Cc1n[nH]c2ccc3nc(-c4ccc(C(=O)NCCN(C)C)cc4)c4c(c3c12)CCC(F)(F)C4` the GI50 was 132 nM (MV4-11; resazurin; 72 h).
`O=C(OCc1ccccc1)n1nc(-c2ccc(CO)o2)c2ccccc21` has an inhibition of 55% (RBE; ATP luminescence; 46 µM; 72 h).
The inhibition of `NCC(=O)Nc1ccccc1/N=c1\cc(-c2ccc3c(c2)OCO3)oc2ccccc12` is reported as 3.86% (MDA-MB-468; CCK-8; 1 µM).
`O=C(CCCCCCC(=O)Nc1ccccc1)NO` has a viability of 132% (HBL1; ATP luminescence; 0.1 µM; 5 days).
`NCC(=O)Nc1ccccc1/N=c1\cc(-c2ccc3c(c2)OCCO3)oc2cc(F)ccc12` gave an inhibition of 11.8% (MDA-MB-468; CCK-8; 1 µM).
With `COCCCNC(=O)c1ccc(-c2nc3ccc4[nH]ncc4c3c3c2CCCC3)cc1` the GI50 was 2900 nM (MV4-11; resazurin; 72 h).
For `COc1cccc(Cn2nc(-c3ccc(CN)o3)c3ccccc32)c1`, the inhibition was 78% (RBE; ATP luminescence; 46 µM; 72 h).
`NCC(=O)Nc1ccccc1/N=c1\cc(-c2ccc3c(c2)OCO3)oc2c([N+](=O)[O-])cccc12` gave an inhibition of 5.28% (MDA-MB-468; CCK-8; 1 µM).
